# High-throughput results from PubChem BioAssay.
# MT stabilize HCS: microtubule stabilization, imaging screen | HeLa tubulin immunostaining HCS, 24 h; share of cells brighter than vehicle mean+2SD | % tubulin-high responders, % at 10 µM | actives 0.83% (n = 200,000);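 active = plate Z-score above 3 for both tubulin-high and condensed-nucleus cell shares, with cell loss under 80%, at 10 µM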;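 also: anti alpha tubulin signal scored within the nucleus-defined area of each cell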
# ABCG2 block: human ABCG2 inhibition, ABCB1 as counter-screen | AID 1325 | inhibition, % at 6.6 µM | IgMXP3 cells, JC-1 efflux, flow cytometry | Q9UNQ0 | actives 0.1% (n = 190,000);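 active = inhibition above 80%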;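 also: 0% = DMSO and 100% = nicardipine control wells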
# Target sequence (Q9UNQ0 whole entry, looked up): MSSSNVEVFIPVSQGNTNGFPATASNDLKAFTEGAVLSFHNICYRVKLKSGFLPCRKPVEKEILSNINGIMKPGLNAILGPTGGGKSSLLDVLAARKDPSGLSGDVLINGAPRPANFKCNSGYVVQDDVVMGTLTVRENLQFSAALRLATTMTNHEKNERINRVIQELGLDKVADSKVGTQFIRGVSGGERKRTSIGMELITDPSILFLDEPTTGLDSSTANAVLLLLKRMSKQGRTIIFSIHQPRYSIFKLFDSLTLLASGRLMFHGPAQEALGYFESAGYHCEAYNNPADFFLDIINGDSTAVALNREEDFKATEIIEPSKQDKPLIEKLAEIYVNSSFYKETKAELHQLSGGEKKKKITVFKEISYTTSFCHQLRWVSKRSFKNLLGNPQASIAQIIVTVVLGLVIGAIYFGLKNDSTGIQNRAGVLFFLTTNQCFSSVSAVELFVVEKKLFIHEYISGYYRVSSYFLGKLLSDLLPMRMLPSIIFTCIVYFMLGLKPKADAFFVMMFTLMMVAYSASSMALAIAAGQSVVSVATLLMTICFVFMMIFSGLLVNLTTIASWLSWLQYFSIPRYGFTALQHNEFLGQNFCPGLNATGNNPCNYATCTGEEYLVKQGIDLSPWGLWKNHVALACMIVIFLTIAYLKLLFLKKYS
#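 Test system: IgMXP3 (ABCG2) plus far-red-tagged CCRF-Adr (ABCB1) cells / Amount: 3 million cells/mL in well / Reagent: JC-1 transporter substrate / Timing: 10 min compound exposure, 25 °C / Signal: flow cytometry, 530 nm JC-1 signal / Read-out: percent efflux inhibition, scaled nicardipine 100% to DMSO 0% / Benchmarks: nicardipine as high control, DMSO as low control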
# bCat nuc transl: alters nuclear translocation of beta-catenin in HeLa cells; actives 0.3% (n = 190,000); nuclear translocation activity, % at 5 µM; AID 1665; immunofluorescence imaging;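 active = nuclear translocation activity above 50% at 5 µM, with a well cell count of 50 or more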;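 also: per-cell ratio of nuclear to cytoplasmic median beta-catenin stain intensity; plate controls were DMSO negative control for no effect and GSK-3 inhibitor IX positive control for full effect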
#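 Assay system: human HeLa cells, native beta-catenin; doses: 5 µM primary, 0.02–20 µM confirmation; incubation: compound treatment 24 h, 37°C, 5% CO2; technique: fluorescence imaging of beta-catenin antibody stain plus DAPI; measure: % activation, nuclear-to-cytoplasmic median beta-catenin signal ratio per cell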
# Autophagy mod: modulators of autophagy; AID 463193; MEF GFP-LC3 puncta imaging; test concentration mostly 10 µM; calls only at 10 µM (by protocol); actives 0.98% (n = 190,000);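 active = percentage of spot-positive cells more than 3 SD above its plate mean, without a fluorescence outlier flag or 80% toxicity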;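 also: spot-positive cell cutoff set from DMSO-treated cells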
# Arbovirus anti: antivirals against arbovirus infection | arbovirus infection cell-based antiviral screen | inhibition, % at 10 µM | actives 0.37% (n = 200,000) | AID 1251; in the data active = inhibition above about 30%
# ABCB1 block: blocks JC-1 efflux by human ABCB1 transporter; AID 1326; inhibition, % at 6.6 µM; actives 0.067% (n = 190,000); CCRF-Adr cells, flow cytometry; P08183; in the data active = inhibition above about 40%;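 also: 0% = vehicle and 100% = reference inhibitor; higher value means more JC-1 retained so stronger ABCB1 efflux block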
# ABCB1 single pt: confirmation of human ABCB1 transporter inhibitors, ABCG2 counter-screen; shares compounds with ABCG2 block; CCRF-Adr cells, JC-1 efflux, flow cytometry; inhibition, % at 6.6 µM; actives 7% (n = 270); AID 1451;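 active = inhibition of pump activity above 50%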;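 also: 0% = DMSO and 100% = nicardipine full pump inhibition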
# ABCG2 confirm: inhibits human ABCG2 efflux, confirmed at single point. IgMXP3 cells, JC-1 efflux, flow cytometry. actives 6% (n = 270). inhibition, % at 6.6 µM. AID 1453. shares compounds with ABCG2 block;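 active = inhibition above 50%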;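 also: 0% = DMSO wells and 100% = nicardipine pump inhibitor wells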
# IgMXP3 autofluor: compound fluoresces at 488/530 nm in IgMXP3 cells; shares compounds with ABCG2 block; compound autofluorescence 488/530 nm, flow; active compounds read high; fluorescence at 6.6 µM; actives 30% (n = 270); AID 1480;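 active = fluorescence in ABCG2-expressing cells above the plate's control-well mean plus 3 SD, cut at about 15 in these data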;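 also: median cell fluorescence with compound minus that of DMSO-treated control cells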
# CCRF autofluor: counter-screen for ABCB1 inhibitors: compound fluorescence in CCRF-Adr cells; shares compounds with ABCG2 block; actives 30% (n = 270); fluorescence at 6.6 µM; compound autofluorescence 488/530 nm, flow cytometry; active compounds read high; AID 1483;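 active = fluorescence beyond the plate control mean plus 3 SD, with a fluorescence-to-maximum score over 2, cut at about 25 in these data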
# * marks the source's active call; other numbers are inactive results; i = inactive; . = no result shown; + = active, no number. Sampled rows, rich in hits. Any-hit rate of the full collection: about 2.1%.
SMILES,MT stabilize HCS,ABCG2 block,bCat nuc transl,Autophagy mod,Arbovirus anti,ABCB1 block,ABCB1 single pt,ABCG2 confirm,IgMXP3 autofluor,CCRF autofluor
O=C(CN1C(=O)S/C(=C\C=C\c2ccccc2)C1=O)Nc1ccccc1C(=O)O,.,.,1.7,.,.,.,.,.,.,.
CCNC(=O)Cn1c(=O)c(=O)n(Cc2ccccc2)c2ccc(Cl)cc21,7.4,94.9*,-2.6,i,-5.6,1.1,-3.6,3.8,2.56,27.4*
COc1ccc(C2NC(Cc3ccccc3)(C(=O)O)C3C(=O)N(c4ccccc4OC)C(=O)C23)cc1 (stereo not given),1.8,2.1,-1.1,i,2.1,0.9,.,.,.,.
O=C1OCCN1CCNCc1cn(-c2ccc(F)cc2)nc1-c1ccccc1Cl,2.0,-0.6,1.8,i,-1.1,0.2,.,.,.,.
COc1ccc(C)cc1S(=O)(=O)N1c2ccccc2CC1C (stereo not given),2.3,0.2,-0.8,i,1.3,0.3,.,.,.,.
COc1ccc2[nH]c(C)c(CCNc3ccc(C(F)(F)F)cc3[N+](=O)[O-])c2c1,2.0,-3.8,-0.1,i,-11.5,-0.7,.,.,.,.
COc1ccc(Cc2nc3c4c(ncn3n2)Oc2ccc3ccccc3c2C4c2ccc(OC)c(OC)c2)cc1 (stereo not given),3.4,7.1,2.9,i,-7.2,9.6,29.6,18.4,-2.29,-4.14
COc1ccc(CN2C(=O)c3ccccc3C2=O)cc1C(=O)Nc1ccccc1N1CCOCC1,2.5,38.8,-4.5,i,0.8,43.2*,71.6*,43.4,1.36,12.2
COc1ccc(NC(=O)CN2CCC(C)CC2)c([N+](=O)[O-])c1,4.2,12.5,0.3,i,-0.7,0.9,.,.,.,.
CC1CCCN(C(=O)CSc2nnc(-c3cccnc3)n2C2CCCCC2)C1 (stereo not given),1.4,1.6,-5.4,i,3.5,0.5,.,.,.,.
O=C1S/C(=C/c2ccc(N3CCOCC3)o2)C(=O)N1Cc1c(F)cccc1Cl,5.2,135.9*,0.6,i,-2.5,4.7,-11.6,2.9,248*,49.4*
CC(=O)n1cc([C@@H]2C=C(C(=O)NCc3ccccc3)O[C@H](OCc3ccc(CO)cc3)C2)c2ccccc21,.,.,0.1,.,.,.,.,.,.,.
O=[N+]([O-])c1ccc(Nc2nc(Cl)nc(NCCO)n2)cc1,2.4,65.9,-2.0,i,4.8,2.5,2.4,54.5*,-2.24,-5.04
O=C(CN1C(=O)c2ccc([N+](=O)[O-])cc2C1=O)Nc1nccs1,2.2,2.5,0.1,i,1.9,1.0,.,.,.,.
O=C(O)c1ccc(Cl)c(S(=O)(=O)Nc2ccc3[nH]c(=O)[nH]c3c2)c1,.,.,-0.9,.,.,.,.,.,.,.
C[C@H](N)c1nnc(SCc2ccc(Cl)cc2Cl)o1,1.2,1.5,-4.0,i,1.4,0.4,.,.,.,.
CC1(C)CCCN(Cc2c(O)ccc3c(=O)c(-c4nc5ccccc5s4)c(N)oc23)C1,.,.,1.6,.,.,.,.,.,.,.
C=CCN=C1NN=C(c2cc(C)n(CC=C)c2C)CS1,3.0,40.6,-0.2,i,1.2,0.4,.,.,.,.
O=S(=O)(c1ccc(Br)cc1)N1CCN(c2cc(-c3ccccc3)nc3ncnn23)CC1,3.7,52.2,0.1,i,3.9,59.9*,36.9,23.0,3.51,7.16
NS(=O)(=O)c1ccc(Nc2ccccc2)c([N+](=O)[O-])c1,.,.,-3.4,.,.,.,.,.,.,.
Cc1cccc2cc(CN(Cc3ccccc3)C(=O)c3cccc(F)c3)c(Cl)nc12,3.0,1.1,-1.9,i,-12.1,0.8,.,.,.,.
CCc1ccc2oc(-c3ccc(OC)cc3)cc(=Nc3c(C)n(C)n(-c4ccccc4)c3=O)c2c1,4.9,96.9*,.,i,-17.9,44.4*,28.1,40.7,0.21,1.61
CCOC(=O)c1sc(NN=C(C(=O)OC)C(=O)OC)c(C(=O)OCC)c1C,8.0,125.8*,2.6,i,19.2,0.5,2.1,25.6,-1.29,-1.19
COc1cc(C(=O)N/N=C/c2ccc(OC)c(CN3CCN(c4ccc(F)cc4)CC3)c2)ccc1O,2.2,16.3,-0.4,i,4.1,45.4*,64.0*,36.7,-2.04,-3.09
COc1ccc(/C=N/NC(=O)c2ccccc2F)cc1CN1CCN(c2ccc(F)cc2)CC1,2.6,24.5,0.5,i,5.6,52.2*,30.9,6.9,0.36,-2.29
SMILES,MT stabilize HCS,ABCG2 block,bCat nuc transl,Autophagy mod,Arbovirus anti,ABCB1 block,ABCB1 single pt,ABCG2 confirm,IgMXP3 autofluor,CCRF autofluor
CN(C)c1ccc(/C=C2\N=C(c3ccc(Cl)c([N+](=O)[O-])c3)NC2=O)cc1,3.7,83.4*,-0.2,i,-11.5,83.0*,3.5,5.5,74.7*,93.7*
c1ccc(C2Nc3ccccc3-c3nc4ccccc4n32)nc1 (stereo not given),3.6,0.3,-3.4,i,5.3,0.2,.,.,.,.
CC(Cc1cccs1)NC(=S)Nc1ccc(Cl)c(Cl)c1 (stereo not given),3.0,61.2,.,i,-3.3,0.8,-4.4,7.0,3.16,10.2
CCN1/C(=C/c2ccc3cccc(C)c3[n+]2CC)Sc2ccccc21,7.1,+,.,+,-37.1,33.8,25.9,69.2*,304*,305*
CCN(C(=O)COC(=O)c1ccc(S(=O)(=O)N2CCCc3ccccc32)cc1)C1CCS(=O)(=O)C1 (stereo not given),4.3,5.8,-2.4,i,-7.1,1.6,.,.,.,.
CNc1nc2cc([N+](=O)[O-])c([N+](=O)[O-])cc2nc1NC,5.5,123.6*,0.0,i,-8.7,0.2,47.7,69.3*,20.8*,30.5*
COc1cc(C(=O)NC2CCCC2)c(Br)c(OC)c1OC,5.1,1.7,3.0,i,5.0,0.2,.,.,.,.
Cc1ccc(/C=C2\CCC3=C2OC(N)=C(C#N)C3c2ccc(C)cc2)cc1 (stereo not given),12.2,85.3*,-1.3,+,11.4,56.2*,-0.8,10.2,65.5*,87.1*
COc1ccc(CN2CCn3nc(C(=O)NC(C)C)cc3C2=O)cc1,4.3,0.0,-1.1,i,5.6,41.4*,-1.5,4.3,3.41,0.71
COc1cc(C(=O)Nc2sc3c(c2C#N)CCN(C(C)=O)C3)cc(OC)c1OC,6.1,-0.6,-2.3,i,-1.1,-0.1,.,.,.,.
O=C(NCc1ccccn1)c1cn(-c2ccccc2)nc1-c1ccc(Cl)cc1,9.0,82.6*,-1.3,i,7.0,2.6,-49.4,23.0,22.1*,149*
